Source: PubChem
This is a sample that favours compounds with a hit; in the whole collection about 2.2% have one here.
Ecoli rRNA inh – reduced GFP signal of wild-type E. coli, primary screen, bacterial rRNA inhibitor project, GFP/RFP fluorescence, OD600, single point. E. coli WT GFP vs humanized-ribosome RFP mutants, 24 h; active compounds read low; DMSO median 0, no signal -100. GFP signal change (wild-type ribosome), % (concentration not given with the values). hit rate 1.6% among 350,000. AID 720706, 2013;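 active means significant combined selectivity score with lowered wild-type GFP, culture density cut under 30%, mutant RFP and density less affected; inactive means any of these conditions unmet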
PglD DTNB – C. jejuni PglD acetyltransferase inhibitors, primary screen, biochemical, DTNB colorimetric, single point; hit rate 0.098% among 360,000; inhibition, % at 12.5 µM; purified PglD enzyme, DTNB colorimetric CoA detection; UDP-N-acetylbacillosamine N-acetyltransferase PglD (Campylobacter jejuni); in the data active means inhibition above about 16%, passing the limit was not always enough
SUMO Mot1 rescue – yeast Mot1-301 growth rescue at high temperature, primary screen, SUMOylation pathway inhibitor project, S. cerevisiae, ATP luminescence, 38.5C. growth rescue, % at 18.8 µM. S. cerevisiae Mot1-301 growth rescue; percent above DMSO median, 100 means doubled. AID 2716, 2010. hit rate 1% among 320,000;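 active means every valid replicate shows activation above 250% relative to neutral control wells; inactive means the rest, any valid replicate at or below 250%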;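 further: OY570 slx delta 5 strain wells were the positive control but not used for scaling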
Yeast superoxide – reduction of superoxide in aged yeast, primary screen, HTS; S. cerevisiae aged cells, superoxide DHE fluorescence; active compounds read low; superoxide response (% of plate mean), % at 10 µM; hit rate 0.18% among 330,000; AID 2690, 2010;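 active means superoxide response under a set limit, about three screen SD below normal, cut at about 65% in these data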;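 further: yeast aged for seven days with compound at 30 °C before DHE staining; 100% = average MFI of all compound-treated wells on the plate with controls excluded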
Cneo AK release – Cryptococcus neoformans cell lysis inducers, primary screen, AK release luminescence, single concentration. C. neoformans lysis, adenylate kinase release luminescence, 4 h; normalised: neutral wells 0, clomiphene wells 100. lysis activity, % at 15 µM. hit rate 0.2% among 360,000;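 active means mean lysis activity across replicates of at least 80%, whatever share of replicates individually reach that level; inactive means mean lysis activity below 80%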
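Material – log-phase Cryptococcus neoformans yeast cells · Input – 5 × 10^6 yeast cells/mL · Medium – fresh YPD growth medium · Doses – single compound concentration per well · Timing – static 4 h at 37 °C with compound, 1 h detection · Detection – adenylate kinase release luminescence · Read-out – signal increase indicating cell lysis · Control set – Clomiphene as positive lysis control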
Yeast Mot1 SUMO – growth restoration of Mot1-301 yeast on galactose, dose response, SUMO pathway inhibitor project, whole organism, S. cerevisiae, ATP luminescence, cherry-picked samples | shares compounds with SUMO Mot1 rescue | S. cerevisiae Mot1-301 galactose growth, 24 h; -100 = growth of slx-deleted rescue strain | growth activity, percent, % at 42 µM | 2,300 tested, under 10 active | AID 493004, 2010;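 active means Signal drops as the depositor expects, and the fitted half-maximal dose is no more than ten times the top valid tested dose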;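 further: more negative values mean stronger growth rescue toward the control strain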
An asterisk follows results filed as active; nt = not tested or not shown; + = active, no number; ! = a repeat was not active; [ ] = remark or other dose.

SMILES	Ecoli rRNA inh	PglD DTNB	SUMO Mot1 rescue	Yeast superoxide	Cneo AK release	Yeast Mot1 SUMO
Cc1noc(C)c1Cc1ccc(O)cc1	nt	1	472*	101	0	-1
O=C(COc1ccccc1-c1ccccc1)N/N=C/c1cccnc1	-35	nt	nt	108	nt	nt
CC(C)c1ccc2c(c1)CCC1C(C)(CN)CCCC21C (stereo not given)	-57	6	617*	115	0	-2
O=C(C[C@H]1CC[C@H]2[C@@H](COC[C@H](O)CN2Cc2cccc(-c3ccncc3)c2)O1)N1CCOCC1	2	-2	nt	nt	0	nt
CCN(CC)C(=O)CSc1nc2ccsc2c(=O)n1CCCC(=O)NCCc1ccc(S(N)(=O)=O)cc1	5	nt	14	82	nt	nt
C[C@H](O)C#Cc1cnc2c(c1)C(=O)N([C@@H](C)CO)C[C@@H](C)[C@H](CN(C)Cc1cccc(F)c1)O2	1	-3	nt	nt	25	nt
Cc1ccc(NC(=O)CCS(=O)(=O)c2ccc3nc(C)sc3c2)cc1	4	-7	524*	119	4	0
CN(C)c1ccc2c(c1)OC(N)=C(C#N)C2c1cccc(F)c1 (stereo not given)	nt	-2	-14	121	-1	nt
Cc1cc2ncc(C(=O)N=CN(C)C)cn2n1	25	nt	498*	103	nt	0
C[C@@H]1CN([C@H](C)CO)C(=O)c2cc(NC(=O)Nc3ccc(F)cc3)ccc2O[C@@H]1CN(C)Cc1ccncc1	-2	1	nt	nt	-5	nt
C[C@@H]1CCCCO[C@H](CN(C)C(=O)CCCN(C)C)[C@@H](C)CN([C@@H](C)CO)C(=O)c2cc(NC(=O)Nc3ccc(F)cc3)ccc2O1	3	8	nt	nt	6	nt
CC(=O)NC(CC(C)C)C(=O)NC(CO)C(=O)NC(CCC(=O)O)C(=O)NC(C)C(=O)NC(CC(C)C)C(N)=O (stereo not given)	nt	1	782*	109	1	0
CO[C@H]1CN(C)C(=O)c2cc(NC(=O)C3CCCCC3)ccc2OC[C@H](C)N(Cc2nccs2)C[C@@H]1C	-3	-3	nt	nt	-5	nt
COc1cccc(NC(=O)CN(C)C(=O)c2ccccc2OCc2c(C)noc2C)c1	1	nt	+	100	nt	1
C[C@@H]1CCCCO[C@H](CN(C)C(=O)CCCN(C)C)[C@H](C)CN([C@@H](C)CO)C(=O)c2cc(NC(=O)c3ccncc3)ccc2O1	-1	0	nt	nt	0	nt
COc1ccc(C(=O)O/N=C(\N)c2ccccc2)cc1OC	7	3	380*	103	-7	0
COc1ccc(C(=O)COc2ccc3ccc(=O)oc3c2)cc1	5	-5	426*	99	0	0
O=C(OCc1nnc(-c2ccccc2)o1)c1ccc([N+](=O)[O-])o1	5	nt	743*	108	nt	-1
O=C(C1=C[C@@H](c2ccccc2)C[C@@H](OCc2ccc(CO)cc2)O1)N1CCCC1	nt	nt	nt	nt	-1	nt
COc1ccccc1NC(=O)c1nn(-c2cccc(C(F)(F)F)c2)ccc1=O	nt	-4	+	99	5	0
Cc1cc(NC(=O)c2ccc(N3C(=O)CCC3=O)cc2)no1	nt	1	701*	93	-1	0
Oc1c(Br)cc(Br)cc1/C=N/N1CCN(Cc2ccccc2)CC1	nt	nt	842*	90	nt	0
O=c1nc(-c2ccccc2)cn[nH]1	nt	1	570*	95	-11	0
C/C=C\C=C/C(=O)Nc1cccc(C2=NOC3(C2)C[C@@H](C(N)=O)N(C(=O)c2ccccc2)C3)c1 (stereo not given in full)	nt	nt	433*	102	nt	0
Cc1ccc(C(=O)N/C(=C\c2cccs2)C(=O)NCc2ccncc2)cc1	nt	3	612*	118	-1	1
SMILES	Ecoli rRNA inh	PglD DTNB	SUMO Mot1 rescue	Yeast superoxide	Cneo AK release	Yeast Mot1 SUMO
O=S1(=O)CC(N2CCCCC2)C(N2CCCCC2)C1 (stereo not given)	nt	0	366*	97	31	0
O=C(C[C@H]1C=C[C@H](NC(=O)CCN2CCCCC2)[C@H](CO)O1)Nc1nccs1	0	-1	nt	nt	0	nt
Cc1ccc(C(=O)Nc2ccc3c(c2)OCCO3)c(Cl)c1	-14	-2	408*	99	-6	-1
O=C(N/N=C/C(Br)=C/c1ccccc1)c1cccnc1	-6	-3	500*	102	1	-2
COc1ccccc1CN(C)C[C@H]1OCc2ccccc2-c2c(n(C)c3ccccc23)C(=O)N([C@H](C)CO)C[C@@H]1C	-2	nt	nt	nt	nt	nt
CC(C)NC(=O)N(C)C[C@@H]1Oc2ccc(NS(=O)(=O)c3ccc(Cl)cc3)cc2CC(=O)N([C@H](C)CO)C[C@H]1C	1	-2	nt	nt	-2	nt
Cc1ccccc1-c1cnc2c(c1)C(=O)N([C@H](C)CO)C[C@H](C)[C@H](CN(C)C(=O)CC1CC1)O2	-1	6	nt	nt	3	nt
COc1ccccc1N1CCN(C(=O)c2ccco2)CC1	-2	1	-15	87	0	nt
COc1cc(C(=O)COC(=O)C2CCCCC2)cc(OC)c1OC	-9	1	-3	89	0	nt
CC(C)C1=CC(=Nc2ccc(S(N)(=O)=O)cc2)C=C(C(C)C)C1=O	2	4	+	99	0	0
CCN(CC)C(=O)CSc1nnc(SCc2ccc(Cl)cc2)s1	nt	-7	510*	105	-1	0
Cc1n[nH]c(=O)c2c(NC(=O)COC(=O)Cc3ccc(Cl)cc3Cl)oc(C)c12	-11	3	535*	92	4	0[21 µM]
C/C(O)=C(\N=Nc1cc(C)ccc1O)C(N)=O	-16	nt	+	93	nt	1
Cc1noc(C)c1S(=O)(=O)Nc1ccc2c(c1)C(=O)N([C@H](C)CO)C[C@@H](C)[C@@H](CN(C)Cc1ccncc1)O2	0	1	nt	nt	-3	nt
Cc1ccc(CNC(=O)CCNS(=O)(=O)c2cccs2)cc1	-3	6	+	109	-1	1
S=C(NCCc1ccccc1)NCc1cccc(Cl)c1	-3	-1	46	109	19	nt
O=C(C[C@H]1CC[C@H]2[C@@H](COC[C@@H](O)CN2Cc2ccccc2)O1)NCCc1ccccc1	-7	5	nt	nt	1	nt
